Data on 13 compounds can be found in PubChem BioAssay.

The nature of experiment [1]: inhibitors of TNFa-induced NFkB p65 translocation, primary screen, imaging, HUVEC, MLSMR starter and 10KST1 sets (AID 438).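 For inhibition: signal is the nuclear over cytoplasmic p65 intensity ratio per well.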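 Note: compound added about 3h40 before a 20 min TNFalpha stimulation.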 The following applies: HUVEC TNFa-induced p65 nuclear translocation; cell count: measured here: nuclei count (cytotoxicity indicator), at 2.08 µM; inhibition: at 2 µM, stronger effect = higher value, 0% TNFa-plus-vehicle, 100% no-TNFa wells.
The nature of experiment [2]: endothelial E-selectin expression blockers – imaging, HUVEC, immunofluorescence, MLSMR starter and 10KST1 sets, primary screen (AID 487;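 active = visually confirmed hit in the image check and inhibition above 20%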;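 for inhibition: signal is fraction of cell area covered by stained E-selectin grains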;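 for nuclei count: 100% = median nuclei count of all wells on the same plate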). The following applies: HUVEC TNFalpha-induced E-selectin immunofluorescence imaging, at 2 µM; inhibition: stronger effect = higher value; nuclei count: measured here: cell number, toxicity.
Experiment [3] is described as follows: Primary imaging screen for DUSP6 inhibitors that restore phospho-Erk in transfected HeLa cells, chemical complementation (AID 609;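 active = compounds giving at least 50% inhibition in the cell-based MKP-3 phosphatase rescue imaging test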;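 for inhibition: phospho-Erk level distribution per well compared with pooled transfected vehicle control wells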). The following applies: HeLa MKP-3 transfected, phospho-Erk imaging KS statistic, at 10 µM, cells stimulated with TPA for 15 min.
For experiment [4], the target named is Dual specificity protein phosphatase 6 (Homo sapiens) (UniProt Q16828). Described as above. The following applies: HeLa MKP-3 transfected, phospho-Erk imaging KS statistic; at 10 µM; stronger effect = higher value; cells stimulated with TPA for 15 min.
In experiment [5] the target is Voltage-gated potassium channel subunit beta-2 (Rattus norvegicus) (UniProt P62483). Kind of experiment: inhibitors of rat Kvbeta2 reductase activity – biochemical, NADPH fluorescence, primary screen (AID 622;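 active = fluorescence slope higher than the sample average by over 3 SD, cut at about -0.22 in these data, passing the limit was not always enough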;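 note: slope of raw intensity against log time taken from 70 to 1610 s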). The following applies: recombinant KvBeta, 4-cyanobenzaldehyde reduction, at 10 µM, stronger effect = higher value.
Experiment [6] shares this target. Kind of experiment: enhancers of rat Kvbeta2 NADPH turnover – biochemical, NADPH fluorescence, primary screen (AID 623;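 active = NADPH fluorescence slope more negative than the mean of all samples by about 3 SD, 99.7% confidence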;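 note: fluorescence intensity change per second fitted from 20 to 320 s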). The following applies: Recombinant KvBeta, NADPH fluorescence decrease slope, 10 min; at 10 µM; stronger effect = lower value.
The target of experiment [7] is Muscarinic acetylcholine receptor M4 (Homo sapiens) (UniProt P08173). The experiment in a line: M4-linked GIRK flux change, two-sided – cell-based, HEK293 M4/GIRK, thallium flux, BTC-AM, M4 allosteric agonist project, primary screen (AID 625;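 active = fluorescence slope after compound addition differing from the mean of all tested samples at 99.7% confidence, mostly higher but some lower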;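 note: thallium influx through GIRK channels coupled to M4 in HEK293 cells with BTC-AM dye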). The following applies: at 10 µM, actives lie on both sides. The method in brief: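 System: HEK293 cells with M4 receptor and GIRK channels | Incubation: Cells overnight at 37 °C, BTC-AM loading 1 h, reads 2 min total | Technique: Kinetic BTC-AM fluorescence sampled at 1 Hz, 10 s pre-addition baseline | Measure: Post-addition slope, 15–24 s, of baseline-normalized fluorescence | Control set: Carbachol positive, DMSO negative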

The nature of experiment [8]: inhibitors of larval lipid processing in zebrafish, primary screen, whole organism, PED6 fluorescence, gall bladder and intestine (AID 686;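 active = a full or partial loss of lipid-probe fluorescence in the fish gall bladder, intestine or both, judged by eye; inactive = no fluorescence loss, or compound toxic to the fish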;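 note: larvae 5 to 7 days old with five fish per well; signal comes from phospholipase A2 cleavage of quenched PED6 carried via bile; overnight exposure to compound and PED6 before scoring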). The following applies: Zebrafish larvae PED6 lipid processing, fluorescence scoring; screened at 20 µM (by protocol). The method in brief: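 Test system – live zebrafish larvae aged 5-7 days, whole organism · Buffer or medium – E3 fish medium · Reagent – quenched phospholipase substrate PED6, 100 nM final, ingested by larvae · Doses – 20 µM single dose · Incubation – overnight compound and PED6 incubation · Technique – visual fluorescence microscopy scoring of gall bladder, gut · Read-out basis – visual per-well fluorescence inhibition score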

Experiment [9] in a line: loss of swimming-algae plug formation – whole organism, Chlamydomonas reinhardtii, WT vs cilia-less mutant, absorbance, 96-well, primary screen (AID 463189;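 active = inhibition at or above 50% relative to wild type and mutant plate controls; inactive = inhibition below 50%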;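 note: 0% = wild type cc124 cells in DMSO and 100% = ciliumless bld1 mutant cells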). The following applies: Chlamydomonas reinhardtii gravitaxis, OD600 absorbance, 2 days; at 10 µM; stronger effect = higher value.
Where [10] appears, read: measured here: cell density z-score.
Setting [11] is: measured here: nuclear c-Myc green intensity z-score.
[12] abbreviates: measured here: nuclear pErk red intensity z-score, stronger effect = higher value.

Active and inactive are the calls of the source.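 Rule for the calls, unless noted: active = inhibition above 20% together with a positive visual image hit; inconclusive = visual image hit but inhibition not above 20%; inactive = no visual image hit.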

Voltage-gated potassium channel subunit beta-2 (Rattus norvegicus), sequence (P62483 whole entry, looked up): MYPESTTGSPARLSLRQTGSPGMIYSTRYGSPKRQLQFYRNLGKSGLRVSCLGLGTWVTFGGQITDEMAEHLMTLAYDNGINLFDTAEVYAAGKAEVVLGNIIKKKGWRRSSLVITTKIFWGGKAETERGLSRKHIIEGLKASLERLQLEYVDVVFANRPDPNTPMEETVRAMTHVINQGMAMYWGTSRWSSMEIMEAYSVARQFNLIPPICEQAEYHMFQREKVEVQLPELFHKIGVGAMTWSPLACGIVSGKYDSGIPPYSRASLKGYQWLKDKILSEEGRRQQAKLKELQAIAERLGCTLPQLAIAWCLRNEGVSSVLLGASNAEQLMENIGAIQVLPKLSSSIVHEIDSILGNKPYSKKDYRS
Dual specificity protein phosphatase 6 (Homo sapiens), sequence (Q16828 whole entry, looked up): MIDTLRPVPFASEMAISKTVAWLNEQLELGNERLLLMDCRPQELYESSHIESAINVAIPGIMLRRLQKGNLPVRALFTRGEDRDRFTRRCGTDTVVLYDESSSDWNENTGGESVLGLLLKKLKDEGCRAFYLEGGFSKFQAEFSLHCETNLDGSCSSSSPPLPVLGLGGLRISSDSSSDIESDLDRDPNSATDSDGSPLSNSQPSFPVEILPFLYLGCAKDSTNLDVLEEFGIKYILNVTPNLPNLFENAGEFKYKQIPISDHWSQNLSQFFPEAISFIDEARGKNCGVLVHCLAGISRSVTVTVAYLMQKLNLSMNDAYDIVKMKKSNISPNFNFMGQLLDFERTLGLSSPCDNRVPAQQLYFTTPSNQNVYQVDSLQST
Muscarinic acetylcholine receptor M4 (Homo sapiens), sequence (P08173 whole entry, looked up): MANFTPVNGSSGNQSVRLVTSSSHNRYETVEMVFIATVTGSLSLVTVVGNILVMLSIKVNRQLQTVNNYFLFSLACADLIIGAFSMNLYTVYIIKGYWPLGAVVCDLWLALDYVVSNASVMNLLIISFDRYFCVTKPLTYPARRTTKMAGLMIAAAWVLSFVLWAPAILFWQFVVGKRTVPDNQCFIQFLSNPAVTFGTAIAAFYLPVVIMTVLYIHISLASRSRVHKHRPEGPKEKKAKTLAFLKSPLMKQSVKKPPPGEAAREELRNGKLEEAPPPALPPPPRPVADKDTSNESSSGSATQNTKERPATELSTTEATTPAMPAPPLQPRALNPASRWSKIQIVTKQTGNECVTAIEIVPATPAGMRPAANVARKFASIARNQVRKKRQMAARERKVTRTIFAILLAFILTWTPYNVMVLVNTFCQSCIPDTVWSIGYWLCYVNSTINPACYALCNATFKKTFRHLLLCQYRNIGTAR

For `Cc1cc(OCC(=O)Nn2cnnc2)ccc1Br`, the cell count in [1] worked out at 529. Also, the inhibition in experiment [1] is -8.3% (inactive); in [2] it was -72.3% (inactive); in experiment [4], -6.59% (inactive); in experiment [9] it was -9.18% (inactive). In experiment [2], the nuclei count came to 119%. The values for the z-score in experiment [3] (setting [10]), in experiment [3] (setting [11]) and in experiment [3] (setting [12]) were 0.551, 0.431 and 0.858, respectively. Further, the fluorescence slope is -0.433 (inactive) in [5] and 0.00434 (inactive) in experiment [7]. In experiment [6], the NADPH fluorescence slope was -0.00012 (inactive). In addition, the outcome in experiment [8] was inactive.

As to `CCn1c(SCC(=O)NC2CCCCC2C)nnc1-c1ccc(OC)cc1` (centres undefined), the cell count in experiment [1] came out at 430. Also, the inhibition in experiment [1] is -4.4% (inactive); in experiment [2], -37.9% (inactive); in [4] it was 7.73% (inactive); in experiment [9] it was -4.06% (inactive). The nuclei count in [2] was 149%. For the same compound, the values for the z-score in experiment [3] (setting [10]), in [3] (setting [11]) and in experiment [3] (setting [12]) were -0.0183, 0.142 and 0.845, respectively. Moreover, the fluorescence slope was -0.45 (inactive) in experiment [5] and 0.00502 (inactive) in [7]. Besides, the NADPH fluorescence slope in experiment [6] is -0.000123 (inactive). Moreover, the compound was classed as inactive in experiment [8].

In the case of `CC(C)c1nc(N2CCOCC2)c(C#N)c2c1COC(C)(C)C2`, the cell count in [1] is 535. Besides, the inhibition in experiment [1] is -5.2% (inactive); in experiment [2] it was -79.8% (inactive); in experiment [4] it was -9.53% (inactive); in [9], -30% (inactive). Further, the nuclei count in [2] is 110%. The z-score in experiment [3] (setting [10]) is 0.188; in experiment [3] (setting [11]), -0.524; in experiment [3] (setting [12]), -1.28. The fluorescence slope in [5] is -0.424 (inactive); in experiment [7], 0.00516 (inactive). The NADPH fluorescence slope in experiment [6] is 4.6e-06 (inactive). The call in [8] was inactive.

Regarding `O=C(COc1ccc(-c2nnc(N3CCCCC3)c3ccccc23)cc1)N1CCCCC1`, the cell count in experiment [1] stood at 373. In addition, the inhibition in experiment [1] is 1.4% (inactive); in [2], -58.5% (inactive); in experiment [4] it was 5.65% (inactive); in [9] it was 34.6% (inactive). In experiment [2], this compound returned a nuclei count of 89.7%. Further, the z-score in [3] (setting [10]) was 0.333; in [3] (setting [11]), -0.404; in experiment [3] (setting [12]) it was 1.13. The results for the fluorescence slope in experiment [5] and in [7] were -0.487 (inactive) and 0.00419 (inactive), respectively. The NADPH fluorescence slope in [6] was 2e-05 (inactive). Moreover, in [8], the compound was classed as inactive.

Consider `CCc1cc(=O)oc2cc(C)c(CN3CCCC(C)C3)c(O)c12` (centres undefined), for which the cell count in experiment [1] stood at 539. The inhibition is -7.1% (inactive) in [1], -2.7% (inactive) in experiment [2], 12.7% (inactive) in experiment [4] and -8.79% (inactive) in experiment [9]. The nuclei count in experiment [2] was found to be 109%. Moreover, the z-score is 1.56 in experiment [3] (setting [10]), 0.423 in experiment [3] (setting [11]) and -0.74 in [3] (setting [12]). For the same compound, the fluorescence slope was -0.486 (inactive) in experiment [5] and 0.00473 (inactive) in experiment [7]. Also, the NADPH fluorescence slope in experiment [6] was -2.8e-05 (inactive). Besides, the compound was called inactive in experiment [8].

Regarding `O=C(c1coc(=O)c(Br)c1)N1CCOCC1`, in experiment [1], the cell count amounted to 718. Also, the inhibition in experiment [1] is 2.4% (inactive); in [2], -137% (inactive); in experiment [4] it was -4.7% (inactive); in experiment [9], 14.2% (inactive). The nuclei count in [2] was 181%. For the same compound, the z-score in experiment [3] (setting [10]) is -0.0624; in [3] (setting [11]) it was 0.26; in [3] (setting [12]), 0.186. Further, the fluorescence slope in experiment [5] is -0.429 (inactive); in experiment [7], 0.00447 (inactive). Further, the NADPH fluorescence slope in experiment [6] is 3.1e-07 (inactive). In addition, in [8], the compound was called inactive.

For `CCC(=O)Nc1nc2ccccc2n1Cc1ccccc1C`, the cell count in [1] is 480. Also, the inhibition in experiment [1] was -2.1% (inactive); in [2] it was -158% (inactive); in experiment [4], -3.97% (inactive); in experiment [9], -13.6% (inactive). The nuclei count in experiment [2] was 114%. The figures for the z-score in experiment [3] (setting [10]), in [3] (setting [11]) and in [3] (setting [12]) were 0.4, 0.0083 and 0.265, respectively. Moreover, the results for the fluorescence slope in experiment [5] and in experiment [7] were -0.407 (inactive) and 0.00508 (inactive), respectively. In addition, in experiment [6], the NADPH fluorescence slope is 1.4e-06 (inactive). In addition, the result in experiment [8] was inactive.

For the compound `O=C1NC(=O)C(c2cn(-c3ccccc3)nc2-c2ccc(F)cc2)N1` (centres undefined), the cell count in experiment [1] is 664. For the same compound, the inhibition in experiment [1] is 1.3% (inactive); in experiment [2], -12.6% (inactive); in experiment [4], 3.49% (inactive); in [9] it was 2.79% (inactive). Moreover, the nuclei count in experiment [2] turned out to be 115%. Also, the z-score is 0.135 in experiment [3] (setting [10]), -0.561 in experiment [3] (setting [11]) and -0.862 in experiment [3] (setting [12]). Moreover, the figures for the fluorescence slope in [5] and in experiment [7] were -0.46 (inactive) and 0.005 (inactive), respectively. In addition, in experiment [6], the NADPH fluorescence slope was -5.3e-05 (inactive). The compound was called inactive in [8].

Regarding `CN(C)CCNC(=O)C12CC3(C)CC(C)(CC(C)(C3)C1)C2`, the cell count in experiment [1] turned out to be 524. Besides, the inhibition was -4.4% (inactive) in [1], -34.6% (inactive) in experiment [2], -6.59% (inactive) in experiment [4] and -10.5% (inactive) in [9]. The nuclei count in [2] was 118%. The z-score in experiment [3] (setting [10]) was -1.47; in experiment [3] (setting [11]) it was 1.88; in [3] (setting [12]), -1.54. For the same compound, the fluorescence slope in experiment [5] is -0.465 (inactive); in experiment [7], 0.00507 (inactive). In addition, the NADPH fluorescence slope in experiment [6] is -0.000122 (inactive). The compound was classed as inactive in [8].

On to `CCc1nc2c(sc3nc(N4CCOCC4)c4c(c32)CC(C)(C)OC4)c(=O)o1`, for which the cell count in experiment [1] is 537. Further, the inhibition was 0.8% (inactive) in experiment [1], -123% (inactive) in experiment [2], 3.42% (inactive) in [4] and -8.15% (inactive) in experiment [9]. The nuclei count in experiment [2] amounted to 140%. In addition, the z-score in experiment [3] (setting [10]) was -0.303; in experiment [3] (setting [11]), 0.948; in experiment [3] (setting [12]), -1.15. Further, the fluorescence slope is -0.479 (inactive) in experiment [5] and 0.00481 (inactive) in experiment [7]. In addition, the NADPH fluorescence slope in experiment [6] was -8.3e-05 (inactive). Further, the compound was classed as inactive in [8].

As for `CCOc1ccc(C2CC(c3ccccc3)Nc3nc(N)nn32)cc1` (centres undefined), the cell count in experiment [1] stood at 364. For the same compound, the inhibition in experiment [1] is -2.2% (inactive); in experiment [2], -80.6% (inactive); in [4], 11.9% (inactive); in experiment [9], -15.5% (inactive). In experiment [2], this compound displayed a nuclei count of 144%. Besides, the z-score was 1.38 in [3] (setting [10]), -1.02 in experiment [3] (setting [11]) and 0.957 in [3] (setting [12]). For the same compound, the fluorescence slope was -0.467 (inactive) in experiment [5] and 0.00481 (inactive) in [7]. The NADPH fluorescence slope in [6] was -0.000102 (inactive). The compound was classed as inactive in [8].

With `Cn1c(N)c(C#N)c2c(c1=S)CSC(C)(C)C2`, the cell count in experiment [1] worked out at 571. Moreover, the inhibition is -20% (inactive) in experiment [1], -64.2% (inactive) in experiment [2], 25.8% (inactive) in [4] and 9.9% (inactive) in [9]. In [2], this compound showed a nuclei count of 144%. Moreover, the z-score in experiment [3] (setting [10]) is 0.44; in experiment [3] (setting [11]) it was -1.23; in [3] (setting [12]), -1.03. For the same compound, the fluorescence slope in experiment [5] is -0.446 (inactive); in experiment [7], 0.00454 (inactive). Further, the NADPH fluorescence slope in experiment [6] was -6.4e-06 (inactive). Also, in experiment [8], the outcome was inactive.

As for `CCCCCOc1ccccc1C(=O)NCCCC(=O)O`, the cell count in experiment [1] came out at 352. Moreover, the inhibition in experiment [1] is -4.8% (inactive); in experiment [2], -57.4% (inactive); in [4], 19.4% (inactive); in experiment [9], 32.4% (inactive). In experiment [2], this compound yielded a nuclei count of 116%. Besides, the values for the z-score in experiment [3] (setting [10]), in experiment [3] (setting [11]) and in experiment [3] (setting [12]) were 0.366, -0.837 and 0.123, respectively. Besides, the fluorescence slope in experiment [5] is -0.463 (inactive); in experiment [7], 0.00541 (inactive). For the same compound, the NADPH fluorescence slope in experiment [6] is -0.000126 (inactive). The outcome in experiment [8] was inactive.
